Reference: ChEMBL document CHEMBL3862007, “Synthesis and antimicrobial activity of small cationic amphipathic aminobenzamide marine natural product mimics and evaluation of relevance against clinical isolates including ESBL-CARBA producing multi-resistant bacteria” (Bioorg Med Chem, 2016)

Experiments:
Staphylococcus aureus [1] = assay: Antibacterial activity against Staphylococcus aureus ATCC 9144 after 48 hrs by microdilution method; type: functional; settings: ATCC 9144, 48 h
[2] = Antibacterial activity against methicillin-resistant Staphylococcus epidermidis RP62A CCUG 31568 (ATCC 35984) after 48 hrs by microdilution method; type: functional
Procedure, shortened: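 Broth microdilution MIC against the reference-strain panel. Compounds were supplied as HCl salts for aqueous solubility in the test medium. Precipitation in the test buffer is flagged at higher concentrations.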

Bacillus subtilis = assay: Antibacterial activity against Bacillus subtilis 168 ATCC 23857 after 48 hrs by microdilution method; type: functional; settings: subsp. subtilis str. 168 ATCC 23857, 48 h
[3] = test system: Corynebacterium glutamicum; assay: Antibacterial activity against Corynebacterium glutamicum ATCC 13032 after 48 hrs by microdilution method; type: functional; settings: ATCC 13032, 48 h
Escherichia coli [4] = assay: Antibacterial activity against Escherichia coli ATCC 25922 after 48 hrs by microdilution method; type: functional; settings: ATCC 25922, 48 h
Pseudomonas aeruginosa [5] = assay: Antibacterial activity against Pseudomonas aeruginosa PAO1 DSM 19880 (ATCC 15692) after 48 hrs by microdilution method; type: functional
[6] = Hemolytic activity in human RBC after 1 hr; type: ADME, cell-based; settings: Erythrocyte
[7] = Selectivity index, ratio of hemolytic EC50 for human RBC to MIC for Staphylococcus aureus ATCC 9144
Staphylococcus aureus [8] = assay: Antibacterial activity against Staphylococcus aureus clinical isolate after 24 hrs by microdilution method; type: functional
Enterococcus sp. = assay: Antibacterial activity against Enterococcus sp. clinical isolate after 24 hrs by microdilution method; type: functional
Escherichia coli [9] = assay: Antibacterial activity against Escherichia coli clinical isolate after 24 hrs by microdilution method; type: functional
Pseudomonas aeruginosa [10] = assay: Antibacterial activity against Pseudomonas aeruginosa clinical isolate after 24 hrs by microdilution method; type: functional
Klebsiella pneumoniae [11] = assay: Antibacterial activity against Klebsiella pneumoniae clinical isolate after 24 hrs by microdilution method; type: functional
Staphylococcus aureus [12] = assay: Antibacterial activity against methicillin resistant Staphylococcus aureus N315 after 24 hrs by microdilution method; type: functional; settings: N315, 24 h
Staphylococcus aureus [13] = assay: Antibacterial activity against methicillin resistant Staphylococcus aureus NCTC 10442 after 24 hrs by microdilution method; type: functional; settings: NCTC 10442, 24 h
Staphylococcus aureus [14] = assay: Antibacterial activity against methicillin resistant Staphylococcus aureus clinical isolate 85/2082 after 24 hrs by microdilution method; type: functional; settings: isolate 85/2082, 24 h
Staphylococcus aureus [15] = assay: Antibacterial activity against methicillin resistant Staphylococcus aureus clinical isolate WIS after 24 hrs by microdilution method; type: functional
Staphylococcus aureus [16] = assay: Antibacterial activity against methicillin resistant Staphylococcus aureus IHT 99040 after 24 hrs by microdilution method; type: functional; settings: IHT 99040, 24 h
Enterococcus faecium [17] = assay: Antibacterial activity against vancomycin-resistant Enterococcus faecium 50673722 after 24 hrs by microdilution method; type: functional; settings: Enterococcus faecium, 50673722, 24 h
Enterococcus faecium [18] = assay: Antibacterial activity against vancomycin-resistant Enterococcus faecium 50901530 after 24 hrs by microdilution method; type: functional; settings: Enterococcus faecium, 50901530, 24 h
Enterococcus faecium [19] = assay: Antibacterial activity against vancomycin-resistant Enterococcus faecium K36-18 after 24 hrs by microdilution method; type: functional; settings: K36-18, 24 h
Enterococcus faecium [20] = assay: Antibacterial activity against vancomycin-resistant Enterococcus faecium 50758899 after 24 hrs by microdilution method; type: functional; settings: Enterococcus faecium, 50758899, 24 h
Enterococcus faecium [21] = assay: Antibacterial activity against vancomycin-resistant Enterococcus faecium TUH50-22 after 24 hrs by microdilution method; type: functional; settings: TUH50-22, 24 h
Escherichia coli [22] = assay: Antibacterial activity against multi-drug resistant/OXA-48 producing Escherichia coli 50579417 after 24 hrs by microdilution method; type: functional; settings: Escherichia coli, 50579417, 24 h
Escherichia coli [23] = assay: Antibacterial activity against multi-drug resistant/VIM-29 producing Escherichia coli 50639799 after 24 hrs by microdilution method; type: functional; settings: Escherichia coli, 50639799, 24 h
Escherichia coli [24] = assay: Antibacterial activity against multi-drug resistant/NDM-1 producing Escherichia coli 50676002 after 24 hrs by microdilution method; type: functional; settings: Escherichia coli, 50676002, 24 h
Escherichia coli [25] = assay: Antibacterial activity against multi-drug resistant/NDM-1 producing Escherichia coli 50739822 after 24 hrs by microdilution method; type: functional; settings: Escherichia coli, 50739822, 24 h
Escherichia coli [26] = assay: Antibacterial activity against multi-drug resistant/IMP-26 producing Escherichia coli 50857972 after 24 hrs by microdilution method; type: functional; settings: Escherichia coli, 50857972, 24 h
Pseudomonas aeruginosa [27] = assay: Antibacterial activity against multi-drug resistant/VIM-2 producing Pseudomonas aeruginosa K34-7 after 24 hrs by microdilution method; type: functional; settings: K34-7, 24 h
Pseudomonas aeruginosa [28] = assay: Antibacterial activity against multi-drug resistant/VIM-4 producing Pseudomonas aeruginosa K34-73 after 24 hrs by microdilution method; type: functional; settings: K34-73, 24 h
Pseudomonas aeruginosa [29] = assay: Antibacterial activity against multi-drug resistant/IMP-14 producing Pseudomonas aeruginosa K44-24 after 24 hrs by microdilution method; type: functional; settings: K44-24, 24 h
Pseudomonas aeruginosa [30] = assay: Antibacterial activity against multi-drug resistant/NDM1 producing Pseudomonas aeruginosa 50692172 after 24 hrs by microdilution method; type: functional; settings: Pseudomonas aeruginosa, 50692172, 24 h
Pseudomonas aeruginosa [31] = assay: Antibacterial activity against multi-drug resistant/VIM producing Pseudomonas aeruginosa 50692520 after 24 hrs by microdilution method; type: functional; settings: Pseudomonas aeruginosa, 50692520, 24 h
Klebsiella pneumoniae [32] = assay: Antibacterial activity against multi-drug resistant/KPC-2 producing Klebsiella pneumoniae K47-25 after 24 hrs by microdilution method; type: functional; settings: K47-25, 24 h
Klebsiella pneumoniae [33] = assay: Antibacterial activity against multi-drug resistant/NDM1 producing Klebsiella pneumoniae K66-45 after 24 hrs by microdilution method; type: functional; settings: K66-45, 24 h
Klebsiella pneumoniae [34] = assay: Antibacterial activity against multi-drug resistant/NDM1/OXA-181 producing Klebsiella pneumoniae 50531633 after 24 hrs by microdilution method; type: functional; settings: Klebsiella pneumoniae, 50531633, 24 h
Klebsiella pneumoniae [35] = assay: Antibacterial activity against multi-drug resistant/OXA-245 producing Klebsiella pneumoniae 50625602 after 24 hrs by microdilution method; type: functional; settings: Klebsiella pneumoniae, 50625602, 24 h
Klebsiella pneumoniae [36] = assay: Antibacterial activity against multi-drug resistant/VIM1 producing Klebsiella pneumoniae 50667959 after 24 hrs by microdilution method; type: functional; settings: Klebsiella pneumoniae, 50667959, 24 h
Acinetobacter baumannii [37] = assay: Antibacterial activity against multi-drug resistant/OXA-58 producing Acinetobacter baumannii K12-21 after 24 hrs by microdilution method; type: functional; settings: K12-21, 24 h
Acinetobacter baumannii [38] = assay: Antibacterial activity against multi-drug resistant/OXA-23 producing Acinetobacter baumannii K44-35 after 24 hrs by microdilution method; type: functional; settings: K44-35, 24 h
Acinetobacter baumannii [39] = assay: Antibacterial activity against multi-drug resistant/OXA-23 producing Acinetobacter baumannii K47-42 after 24 hrs by microdilution method; type: functional; settings: K47-42, 24 h
Acinetobacter baumannii [40] = assay: Antibacterial activity against multi-drug resistant/OXA-24 producing Acinetobacter baumannii K55-13 after 24 hrs by microdilution method; type: functional; settings: K55-13, 24 h
Acinetobacter baumannii [41] = assay: Antibacterial activity against multi-drug resistant/OXA-23 producing Acinetobacter baumannii K63-58 after 24 hrs by microdilution method; type: functional; settings: K63-58, 24 h
[42] = Hemolytic activity in human RBC at 64 ug/ml after 1 hr relative to control; type: ADME, cell-based, Erythrocyte; settings: red blood cells (RBC), read-out: Activity
[43] = Aqueous solubility of the compound; type: physicochemical; settings: buffer

CC(C)(C)c1cc(C(=O)Nc2ccccc2C(=O)NCCNC(=N)N)cc(C(C)(C)C)c1.Cl
0.5 µg/mL: MIC [3]
1 µg/mL: MIC (Staphylococcus aureus [1]) | MIC (Bacillus subtilis)
32 µg/mL: MIC90 (Pseudomonas aeruginosa [10]) | MIC (Escherichia coli [22]) | MIC (Escherichia coli [25]) | MIC (Pseudomonas aeruginosa [30]) | MIC (Pseudomonas aeruginosa [31]) | MIC (Klebsiella pneumoniae [32]) | MIC (Klebsiella pneumoniae [33]) | MIC (Klebsiella pneumoniae [36]) | MIC (Acinetobacter baumannii [37]) | MIC (Acinetobacter baumannii [40]) | MIC (Acinetobacter baumannii [41])
37 µg/mL: EC50 [6]
16 µg/mL: MIC (Pseudomonas aeruginosa [5]) | MIC (Pseudomonas aeruginosa [10]) | MIC (Klebsiella pneumoniae [11]) | MIC90 (Klebsiella pneumoniae [11]) | MIC (Escherichia coli [23]) | MIC (Escherichia coli [26]) | MIC (Klebsiella pneumoniae [34]) | MIC (Klebsiella pneumoniae [35]) | MIC (Acinetobacter baumannii [38]) | MIC (Acinetobacter baumannii [39])
8 µg/mL: MIC (Escherichia coli [4]) | MIC (Enterococcus sp.) | MIC (Escherichia coli [9]) | MIC90 (Escherichia coli [9]) | MIC (Enterococcus faecium [17]) | MIC (Enterococcus faecium [19]) | MIC (Enterococcus faecium [20])
2 µg/mL: MIC [2] | MIC (Staphylococcus aureus [8]) | MIC90 (Staphylococcus aureus [8])
37: Selectivity Index [7]
> 4 µg/mL: MIC (Staphylococcus aureus [16])
> 32 µg/mL: MIC (Escherichia coli [24]) | MIC (Pseudomonas aeruginosa [27]) | MIC (Pseudomonas aeruginosa [28]) | MIC (Pseudomonas aeruginosa [29])
4 µg/mL: MIC90 (Enterococcus sp.) | MIC (Staphylococcus aureus [12]) | MIC (Staphylococcus aureus [13]) | MIC (Staphylococcus aureus [14]) | MIC (Staphylococcus aureus [15]) | MIC (Enterococcus faecium [18]) | MIC (Enterococcus faecium [21])

CC(C)(C)c1cc(C(=O)Nc2cccc(C(=O)NCCNC(=N)N)c2)cc(C(C)(C)C)c1.Cl
9.3: Selectivity Index [7]
2 µg/mL: MIC [3]
37 µg/mL: EC50 [6]
> 8 µg/mL: MIC (Staphylococcus aureus [16])
8 µg/mL: MIC (Escherichia coli [4]) | MIC (Pseudomonas aeruginosa [5]) | MIC90 (Enterococcus sp.) | MIC (Pseudomonas aeruginosa [10]) | MIC (Staphylococcus aureus [12]) | MIC (Staphylococcus aureus [13]) | MIC (Staphylococcus aureus [14]) | MIC (Staphylococcus aureus [15]) | MIC (Enterococcus faecium [17]) | MIC (Enterococcus faecium [18]) | MIC (Enterococcus faecium [19]) | MIC (Enterococcus faecium [20]) | MIC (Enterococcus faecium [21])
4 µg/mL: MIC (Staphylococcus aureus [1]) | MIC [2] | MIC (Bacillus subtilis) | MIC (Staphylococcus aureus [8]) | MIC90 (Staphylococcus aureus [8])
32 µg/mL: MIC (Escherichia coli [22]) | MIC (Escherichia coli [25]) | MIC (Acinetobacter baumannii [37]) | MIC (Acinetobacter baumannii [38]) | MIC (Acinetobacter baumannii [39]) | MIC (Acinetobacter baumannii [41])
16 µg/mL: MIC (Enterococcus sp.) | MIC (Escherichia coli [9]) | MIC90 (Escherichia coli [9]) | MIC90 (Pseudomonas aeruginosa [10]) | MIC (Klebsiella pneumoniae [11]) | MIC90 (Klebsiella pneumoniae [11]) | MIC (Escherichia coli [23]) | MIC (Escherichia coli [24]) | MIC (Escherichia coli [26]) | MIC (Pseudomonas aeruginosa [27]) | MIC (Pseudomonas aeruginosa [29]) | MIC (Pseudomonas aeruginosa [30]) | MIC (Pseudomonas aeruginosa [31]) | MIC (Klebsiella pneumoniae [33]) | MIC (Klebsiella pneumoniae [34]) | MIC (Klebsiella pneumoniae [35]) | MIC (Klebsiella pneumoniae [36])
> 32 µg/mL: MIC (Pseudomonas aeruginosa [28]) | MIC (Klebsiella pneumoniae [32]) | MIC (Acinetobacter baumannii [40])

CC(C)(C)c1cc(C(=O)Nc2ccc(CC(=O)NCCNC(=N)N)cc2)cc(C(C)(C)C)c1.Cl
2 µg/mL: MIC [3]
16 µg/mL: MIC (Escherichia coli [4]) | MIC (Pseudomonas aeruginosa [5])
Insoluble: solubility [43]
> 16: Selectivity Index [7]
> 64 µg/mL: EC50 [6]
35%: hemolysis at 1 h, 64 ug/ml [42]
4 µg/mL: MIC (Staphylococcus aureus [1]) | MIC [2] | MIC (Bacillus subtilis)
